Assay results taken from ChEMBL document CHEMBL1137056, “Synthesis of fluorinated analogues of SJG-136 and their DNA-binding potential” (Bioorg Med Chem Lett, 2004).

Columns and labels:
Format in all cases: functional
Bos taurus [1] = species: Bos taurus; assay: Increase in melting point temperature after 36 hr of incubation [1:5] as measurement of DNA binding affinity using calf thymus DNA
Procedure, shortened: (§1)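 Thermal denaturation of calf thymus DNA, 100 µM DNA with 20 µM ligand (1:5 ligand:DNA molar ratio). Buffer was aqueous 10 mM sodium phosphate with 1 mM EDTA, pH 7.00. Mixtures were incubated at 37°C for the stated time, then the shift in helix melting temperature versus DNA alone was recorded. DNA-only Tm is the mean of 10 determinations.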

Bos taurus [2] = species: Bos taurus; assay: Increase in melting point temperature after 0h of incubation [1:5 ratio] as measurement of DNA binding affinity using calf thymus DNA; procedure, shortened: as §1
Bos taurus [3] = species: Bos taurus; assay: Increase in melting point temperature after 18 hr of incubation [1:5] as measurement of DNA binding affinity using calf thymus DNA; procedure, shortened: as §1

`COc1cc2c(cc1OCCCCCOc1cc3c(cc1OC)C(=O)N1CC(=C(F)F)C[C@H]1C=N3)N=C[C@@H]1CC(=C(F)F)CN1C2=O` showed a ΔTm (Bos taurus [1]) of 21.3 °C, a ΔTm (Bos taurus [2]) of 16.2 °C and a ΔTm (Bos taurus [3]) of 19.2 °C.
Work on `COc1cc2c(cc1OCCCOc1cc3c(cc1OC)C(=O)N1CCC[C@H]1C=N3)N=C[C@@H]1CCCN1C2=O` yielded a ΔTm (Bos taurus [1]) of 15.7 °C, a ΔTm (Bos taurus [2]) of 10.2 °C and a ΔTm (Bos taurus [3]) of 15.1 °C.
With `COc1cc2c(cc1O)N=C[C@@H]1CCCN1C2=O` the ΔTm (Bos taurus [1]) was 0.7 °C, the ΔTm (Bos taurus [2]) was 0.3 °C and the ΔTm (Bos taurus [3]) was 0.7 °C.
`COc1cc2c(cc1O)N=C[C@@H]1CC(=C(F)F)CN1C2=O` was tested, and the ΔTm (Bos taurus [1]) was 2.2 °C, the ΔTm (Bos taurus [2]) was 1 °C and the ΔTm (Bos taurus [3]) was 1.7 °C.
In the case of `COc1cc2c(cc1OCCCCOc1cc3c(cc1OC)C(=O)N1CC(=C(F)F)C[C@H]1C=N3)N=C[C@@H]1CC(=C(F)F)CN1C2=O`, the ΔTm (Bos taurus [1]) is reported as 6.5 °C, the ΔTm (Bos taurus [2]) is reported as 2.1 °C and the ΔTm (Bos taurus [3]) is reported as 5.2 °C.
Compound `C=C1C[C@H]2C=Nc3cc(OCCCOc4cc5c(cc4OC)C(=O)N4CC(=C)C[C@H]4C=N5)c(OC)cc3C(=O)N2C1` has a ΔTm (Bos taurus [2]) of 25.7 °C and a ΔTm (Bos taurus [3]) of 33.6 °C.
For `COc1cc2c(cc1OCCCOc1cc3c(cc1OC)C(=O)N1CC(=C(F)F)C[C@H]1C=N3)N=C[C@@H]1CC(=C(F)F)CN1C2=O`, the ΔTm (Bos taurus [1]) was 24.9 °C, the ΔTm (Bos taurus [2]) was 20.8 °C and the ΔTm (Bos taurus [3]) was 24.6 °C.
